PTEN del growth – PTEN-deleted cell growth suppression. HCT116 PTEN-null viability, CellTiter-Glo, 60 h; stronger effect = lower value. viability, % at 10 µM. 140,000 compounds, 1.2% hits;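 active means viability at or below a set limit, 4 SD under the median of all tested compounds, cut at about 3.7% in these data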;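 further: PTEN knockout HCT116 line with beta catenin targeted HCT116 as companion control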
HUVEC inhibit – inhibitors of human endothelial cell proliferation; HUVEC proliferation, CellTiter-Glo luminescence, 72 h; stronger effect = lower value; viability, % at 10 µM (by protocol); 86,000 compounds, 1.1% hits;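 active means viability at or below 30%; inactive means viability above 30%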;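 further: 100% = median luminescence of DMSO-only cell control wells on each plate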
Lung fibro prol – blocks proliferation of human lung fibroblasts. LL 47 human lung fibroblast viability, ATP luminescence; stronger effect = lower value. viability, % at 10 µM. 85,000 compounds, 1.1% hits. AID 719;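 active means viability at or below 50% in the single dose screen; inactive means viability above 50%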;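 further: compound exposure lasted 72 h before the ATP readout; 100% = median luminescence of untreated cell-only wells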
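Assay system: human lung fibroblast line LL 47, low passage. Input: 1,150 fibroblasts seeded per well. Times: overnight cell rest, 72 h compound treatment at 37 °C. Evaluation: % viability of median cell-only signal. Technique: luminescent ATP detection, CellTiter-Glo. Control set: cell-only wells, no compound.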
HCT116 bCat-KO – beta-catenin-lacking colon tumor cell growth suppression | HCT116 beta-catenin knockout viability, CellTiter-Glo, 60 h; stronger effect = lower value | viability, % at 10 µM | 140,000 compounds, 1.5% hits;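 active means viability at or under a set limit, the compound median less 4 SD, cut at about 6% in these data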;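 further: 0% = Hyamine 1622 control at 20 µM and 100% = untreated cell control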
H69AR inhibit – growth inhibitors of human H69AR lung tumor cells; H69AR lung tumor viability, ATP luminescence, 72 h; stronger effect = lower value; viability, % at 10 µM; 85,000 compounds, 6% hits; AID 598;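 active means viability at or below 40%; inactive means viability above 40%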;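 further: multidrug resistant small cell line overexpressing MRP-1 efflux transporter; 100% = mean luminescence of untreated control wells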
* = called active by the depositor. The full list was thinned out, with hits kept by preference.

Results for O=C1CC(NCc2ccc3c(c2)OCO3)C(=O)N1Cc1ccc2c(c1)OCO2 (stereo not given) ?
PTEN del growth: 93.3; HUVEC inhibit: 93.1; Lung fibro prol: 97.2; HCT116 bCat-KO: 97.1; H69AR inhibit: 102.2

Results for O=C(CCCCCC(=O)N(CCO)CCO)N(CCO)CCO ?
PTEN del growth: 100.8; HUVEC inhibit: 96.2; Lung fibro prol: 93.5; HCT116 bCat-KO: 98.0; H69AR inhibit: 25.7*

What do the screens show for `COC(=O)c1ccc(CSc2nnc(NC(=O)c3cc4c(s3)CCCC4)s2)cc1`?
PTEN del growth: 50.7; HUVEC inhibit: 78.2; Lung fibro prol: 106.4; HCT116 bCat-KO: 44.0; H69AR inhibit: 7.6*

Results for CN1CCc2c(C#N)c(N3CCCCC3)nc(NCc3ccccc3)c2C1 ?
PTEN del growth: 1.4*; HUVEC inhibit: 10.7*; Lung fibro prol: 67.4; HCT116 bCat-KO: 1.0*; H69AR inhibit: 3.4*

What do the screens show for `O=C(c1ccccc1)c1ccc(OCC(O)CN2CCOCC2)cc1` (stereo not given)?
HUVEC inhibit: 98.3; Lung fibro prol: 108.2; H69AR inhibit: 83.6

Results for CCOC(=O)c1ccc(Cn2c(-c3ccccc3)nnc2-c2ccccc2)o1 ?
PTEN del growth: 79.3; HUVEC inhibit: 97.2; Lung fibro prol: 90.5; HCT116 bCat-KO: 77.2; H69AR inhibit: 32.5*

Results for COc1ccc(C(=O)OCCN2CCOCC2)cc1OC ?
PTEN del growth: 78.4; HUVEC inhibit: 83.9; Lung fibro prol: 100.9; HCT116 bCat-KO: 83.0; H69AR inhibit: 93.0

What do the screens show for `O=C(/C=C/c1ccco1)NC(=S)Nc1ccc(O)c(-c2nc3ccccc3s2)c1`?
PTEN del growth: 7.5; HCT116 bCat-KO: 2.2*

Results for N#Cc1c(NC(=O)CSc2nnnn2C2CCCC2)sc2c1CCCC2 ?
PTEN del growth: 110.7; HUVEC inhibit: 102.2; Lung fibro prol: 92.8; HCT116 bCat-KO: 89.0; H69AR inhibit: 7.7*

How did O=C(c1c(F)c(F)c(F)c(F)c1F)N(Cc1ccccc1)Cc1ccccc1 do in these assays?
PTEN del growth: 80.1; HUVEC inhibit: 87.8; Lung fibro prol: 92.5; HCT116 bCat-KO: 80.3; H69AR inhibit: 36.3*

How did CCOc1ccc(NC(=O)Nc2cc(OCC(F)(F)F)cc(OCC(F)(F)F)c2)cc1 do in these assays?
PTEN del growth: 17.5; HCT116 bCat-KO: 40.6

Results for CCOC(=O)C1=C(N)c2ccccc2CC1C(C)C (stereo not given) ?
PTEN del growth: 86.2; HUVEC inhibit: 99.4; Lung fibro prol: 98.1; HCT116 bCat-KO: 81.3; H69AR inhibit: 88.6

What do the screens show for `COc1ccc2cc(/C=C/C(=O)c3ccco3)c(Cl)nc2c1`?
PTEN del growth: 42.0; HUVEC inhibit: 72.8; Lung fibro prol: 84.8; HCT116 bCat-KO: 46.7; H69AR inhibit: 15.7*

How did CCOc1ccccc1C1C(C(=O)OC)=C(N)OC2=C1C(=O)CCC2 (stereo not given) do in these assays?
PTEN del growth: 104.4; HUVEC inhibit: 110.5; Lung fibro prol: 102.1; HCT116 bCat-KO: 96.5; H69AR inhibit: 86.4

Results for COc1ccc2c(c1)sc1nc(-c3ccccc3)cn12 ?
PTEN del growth: 11.9; HUVEC inhibit: 47.0; Lung fibro prol: 94.0; HCT116 bCat-KO: 12.3; H69AR inhibit: 19.5*

Results for COC(=O)c1nc(NC2=NCCCCC2)n[nH]1 ?
PTEN del growth: 106.7; HUVEC inhibit: 94.2; HCT116 bCat-KO: 113.7; H69AR inhibit: 39.2*

Results for O=c1[nH][nH]c(-c2ccccc2O)c1C(C[N+](=O)[O-])c1ccc(Cl)cc1Cl (stereo not given) ?
PTEN del growth: 58.4; HCT116 bCat-KO: 35.9

How did O=Cc1ccccc1OCCOc1ccccc1C=O do in these assays?
PTEN del growth: 10.6; HUVEC inhibit: 47.2; Lung fibro prol: 54.4; HCT116 bCat-KO: 15.4; H69AR inhibit: 23.2*

Results for Cc1ccc(C2CC(=O)NC(SCC(=O)Nc3nccs3)=C2C#N)cc1 (stereo not given) ?
PTEN del growth: 82.9; HCT116 bCat-KO: 100.5

What do the screens show for `CCOC(=O)N1CCC(NC(=O)c2cc3c(C)nc4ccccc4c3o2)CC1`?
PTEN del growth: 84.4; HUVEC inhibit: 80.3; Lung fibro prol: 103.3; HCT116 bCat-KO: 85.4; H69AR inhibit: 57.5

What do the screens show for `COC(=O)CSC1=C(C#N)C(c2cccc(F)c2)CC(=O)N1` (stereo not given)?
PTEN del growth: 39.4; HUVEC inhibit: 89.8; Lung fibro prol: 92.6; HCT116 bCat-KO: 39.7; H69AR inhibit: 28.4*

Results for Cc1cc(NC(=O)Cc2ccccc2)nc2c1c(=O)oc1ccccc12 ?
PTEN del growth: 91.1; HCT116 bCat-KO: 96.7

What do the screens show for `CCOc1ccccc1N1CCN(C(=O)CCCc2nc3ccccc3s2)CC1`?
PTEN del growth: 74.2; HCT116 bCat-KO: 85.2

How did Cc1nnc2n(-c3ccccc3)c(=O)c3c4c(sc3n12)COC(C(C)C)C4 (stereo not given) do in these assays?
PTEN del growth: 95.3; HUVEC inhibit: 98.6; Lung fibro prol: 100.6; HCT116 bCat-KO: 96.6; H69AR inhibit: 79.1

Results for CCN1CCN(c2ncc(C(=O)N3CCN(c4ccccc4OC)CC3)c3ccccc23)CC1 ?
HUVEC inhibit: 93.5; Lung fibro prol: 105.3; H69AR inhibit: 88.7

How did COc1ccc(C)cc1S(=O)(=O)N(CC(=O)O)c1ccc(F)cc1 do in these assays?
PTEN del growth: 91.4; HUVEC inhibit: 93.1; Lung fibro prol: 93.6; HCT116 bCat-KO: 96.7; H69AR inhibit: 94.6

Results for O=C(Nc1nc(-c2ccccc2)cs1)C1COc2ccccc2O1 (stereo not given) ?
PTEN del growth: 80.7; HUVEC inhibit: 94.4; Lung fibro prol: 111.4; HCT116 bCat-KO: 80.6; H69AR inhibit: 96.8

What do the screens show for `COc1ccc(-c2nn(-c3ccccc3)cc2/C=N/NC(=O)c2ccc(Br)o2)cc1`?
PTEN del growth: 6.1; HCT116 bCat-KO: 5.0*

What do the screens show for `Cn1cc(C(=O)c2ccc(Cl)cc2Cl)cc1C(=O)N/N=C(\N)COc1ccccc1`?
PTEN del growth: 17.7; HUVEC inhibit: 85.9; Lung fibro prol: 81.6; HCT116 bCat-KO: 17.1; H69AR inhibit: 33.4*

Results for COc1ccccc1NC(=O)Cn1nnc(-c2ccccc2NC(=O)c2ccco2)n1 ?
PTEN del growth: 102.5; HUVEC inhibit: 38.8; Lung fibro prol: 47.4*; HCT116 bCat-KO: 87.8; H69AR inhibit: 15.9*

How did O=C(CSc1nc2c(c(C(F)(F)F)n1)CCc1ccccc1-2)NCc1ccco1 do in these assays?
PTEN del growth: 50.6; HUVEC inhibit: 75.0; Lung fibro prol: 107.7; HCT116 bCat-KO: 77.3; H69AR inhibit: 30.2*

How did CCOc1ccc(C(=O)Nc2ccc(NC(=O)c3ccco3)c(Cl)c2)cc1Cl do in these assays?
PTEN del growth: 12.8; HUVEC inhibit: 31.4; Lung fibro prol: 65.6; HCT116 bCat-KO: 14.6; H69AR inhibit: 14.1*

Results for CCOc1ccccc1NC(=S)N(Cc1cc2ccc(C)cc2[nH]c1=O)CC1CCCN1CC (stereo not given) ?
PTEN del growth: 1.2*; HCT116 bCat-KO: 2.5*

Screening results (PubChem BioAssay)
